A selection: hits, their analogues and other compounds. The true share with any hit is near 3%.
Cl transport mod: KCC2 cotransporter modulators, thallium flux, primary screen, cell-based, HEK293 KCC2, FluoZin-2 fluorescence, MLSMR; 2.2% of 190,000 active; KCC2 cells, thallium flux FluoZin-2 fluorescence; B-score of Tl+ flux slope (higher = more flux/activation; lower = inhibition) at 10 µM;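 active means thallium flux slope and its plate-corrected score both differing from the plate sample mean at a set confidence after two filtering rounds, in either direction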;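 further: slope of fluorescence scaled to starting intensity during 10 to 20 s after thallium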
ROMK primary: ROMK potassium channel modulators, primary screen, cell-based, thallium flux, MLSMR library | ATP-sensitive inward rectifier potassium channel 1 (Homo sapiens), P48048 | Tet-inducible ROMK, thallium flux fluorescence; actives lie on both sides | B-score at 10 µM | 2% of 130,000 active | AID 1918, 2009;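 active means signal ratio slope over the read window, or its plate-corrected B-score, at least 3 SD from the plate mean, either direction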;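 further: B-score of the F/F0 ratio slope over 7 to 12 s after thallium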
Rad51 HR inh: human RAD51 strand exchange inhibitors, primary screen, biochemical, fluorescence. DNA repair protein RAD51 homolog 1 (Homo sapiens), Q06609. hRad51 DNA strand exchange, fluorescence dequenching. inhibition, % at 10 µM. 0.085% of 200,000 active;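 active means inhibition above 40% at the single screening dose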;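 further: 0% = DMSO control wells and 100% = blanks with heterologous ssDNA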
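Read-out basis: percent inhibition relative to plate controls and blanks / Assay system: human Rad51 nucleoprotein filaments preassembled on unlabelled ssDNA / Timing: filaments 15 min 37 °C, then compound 30 min / Control set: per-plate controls and blanks / Technique: fluorescence dequenching at 485/520 nm / Compound: 10 µM final, single point / Also added: Fluorescein- and BHQ1-tagged 47-mer duplex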
PKD1 inh: inhibitors of human PKD1 kinase, biochemical, fluorescence polarization. PKD1 kinase fluorescence polarization assay. 0.056% of 200,000 active. inhibition, % (concentration not given with the values). Serine/threonine-protein kinase D1 (Homo sapiens), Q15139; in the data active means inhibition above about 50%
Target sequence (Q15139 whole entry, looked up): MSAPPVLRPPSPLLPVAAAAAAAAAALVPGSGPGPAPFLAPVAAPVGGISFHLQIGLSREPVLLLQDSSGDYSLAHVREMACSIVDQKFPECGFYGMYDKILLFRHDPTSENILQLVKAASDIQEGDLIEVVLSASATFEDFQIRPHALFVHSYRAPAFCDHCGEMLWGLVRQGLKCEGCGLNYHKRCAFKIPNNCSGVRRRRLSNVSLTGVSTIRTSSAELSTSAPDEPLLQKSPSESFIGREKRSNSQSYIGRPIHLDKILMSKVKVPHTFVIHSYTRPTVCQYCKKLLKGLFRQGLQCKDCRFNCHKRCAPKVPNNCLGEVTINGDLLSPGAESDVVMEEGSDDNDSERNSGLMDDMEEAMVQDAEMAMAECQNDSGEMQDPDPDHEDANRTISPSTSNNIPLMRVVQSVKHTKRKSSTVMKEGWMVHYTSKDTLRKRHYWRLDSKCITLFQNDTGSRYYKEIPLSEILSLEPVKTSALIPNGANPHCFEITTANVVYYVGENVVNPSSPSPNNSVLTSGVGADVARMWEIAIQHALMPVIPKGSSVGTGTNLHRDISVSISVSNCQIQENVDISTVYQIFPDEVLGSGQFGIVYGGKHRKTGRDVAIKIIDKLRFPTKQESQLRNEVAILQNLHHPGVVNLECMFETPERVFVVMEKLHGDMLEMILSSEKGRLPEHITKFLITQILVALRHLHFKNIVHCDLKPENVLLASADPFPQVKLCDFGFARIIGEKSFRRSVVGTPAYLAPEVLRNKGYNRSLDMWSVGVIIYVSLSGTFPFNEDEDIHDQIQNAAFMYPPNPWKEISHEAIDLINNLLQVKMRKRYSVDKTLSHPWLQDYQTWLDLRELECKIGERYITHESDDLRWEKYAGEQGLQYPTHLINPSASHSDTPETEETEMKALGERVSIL
KCC2 sec1: KCC2 modulators in sodium-free buffer, confirmation, cell-based, HEK293 KCC2, thallium flux, secondary assay; 15% of 3,700 active; normalised thallium flux (F/F0 slope) at 10 µM; shares compounds with Cl transport mod; FluoZin2 fluorescence; hits give high values;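 active means thallium flux slope above the same plate's solvent-only control mean plus 3 SD; inconclusive means the two replicate wells disagree; inactive means no significant difference from solvent-only control wells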
KCC2 bumet counter: thallium flux persisting under bumetanide in KCC2 cells, confirmation, counter-screen for KCC2 modulator project, cell-based, HEK293 KCC2, FluoZin2, secondary assay 3; 49% of 3,700 active; HEK293-KCC2 + bumetanide/ouabain; hits give high values; normalized thallium flux at 10 µM; shares compounds with Cl transport mod;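 active means thallium entry rate above the same plate's blocked-transporter control wells by more than 3 SD; inconclusive means the two repeat wells disagree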;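 further: raw slope of fluorescence over initial fluorescence between 10 and 20 s after thallium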
KCC2 secondary2: KCC2 modulators without ouabain present, confirmation, cell-based, HEK293 KCC2, thallium flux, FluoZin2, secondary assay 2. shares compounds with Cl transport mod. thallium flux FluoZin2 fluorescence; actives lie on both sides; F/F0 rise rate, 10–20 s post-thallium. normalized thallium flux at 10 µM. 23% of 3,700 active. AID 1715, 2009;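 active means thallium flux slope more than 3 SD above or below the plate's solvent-only control mean, mostly below; inconclusive means the two repeat wells disagreed; inactive means no significant shift from solvent-only controls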;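 further: raw slope with 0.1% DMSO as baseline and bumetanide as block control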
HEK293 Tl flux: thallium flux modulation in parental HEK cells, confirmation, counter-screen for KCC2 modulator project, cell-based, counterscreen 1; shares compounds with Cl transport mod; 46% of 3,700 active; AID 1716, 2009; thallium flux rate (normalised fluorescence) at 10 µM; HEK293 parental cells, thallium flux FluoZin2, ouabain; baseline-ratio fluorescence slope, 10–20 s after thallium;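 active means thallium flux rate significantly above the same plate's solvent-only control wells, beyond their mean plus 3 SD; inconclusive means the two replicate wells gave conflicting results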
KCC2 ouabain: KCC2 inhibitors and activators, ouabain retest, confirmation, HEK-KCC2 cells; shares compounds with Cl transport mod; HEK293-KCC2, thallium flux FluoZin2 fluorescence; bidirectional: low = inhibitor, high = activator; raw Tl+ flux slope (below DMSO = inhibition, above = activation) at 10 µM; 48% of 3,700 active;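 active means thallium flux slope beyond 3 SD from same-plate DMSO control mean in most replicates, usually higher, sometimes lower; inconclusive means repeat tests gave conflicting results; inactive means no significant difference from controls in most replicates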;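 further: slope of initial-normalized fluorescence between seconds 10 and 20 after thallium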
HEK293 Tl flux2: native HEK Tl+ uptake effects, second counter-screen – HEK cells, counterscreen 2, counter-screen for KCC2 modulator project, confirmation; shares compounds with Cl transport mod; HEK293 parental, thallium flux FluoZin-2 fluorescence slope; thallium flux slope at 10 µM; 33% of 3,700 active; AID 1718, 2009;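 active means thallium flux slope above the same plate's solvent-control mean plus 3 SD in both duplicate wells; inconclusive means duplicate wells that disagreed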;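 further: run without ouabain in cells lacking the KCC2 cotransporter; slope of fluorescence scaled to its starting value between 10 and 20 s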
Active calls of the source: *; ? = inconclusive; . = no result given.

SMILES | Cl transport mod | ROMK primary | Rad51 HR inh | PKD1 inh | KCC2 sec1 | KCC2 bumet counter | KCC2 secondary2 | HEK293 Tl flux | KCC2 ouabain | HEK293 Tl flux2
COc1ccc(Nc2nc(N3CCCC3)nc(N3CCCC3)n2)c(OC)c1 | -2.4* | -1.1 | -2 | -8 | ? | 0.0066 | 0.034 | 0.0082 | 0.023 | 0.011
S=c1[nH]nc(-c2cccs2)n1/N=C/c1c(Cl)cccc1Cl | 34* | 0.55 | -24 | -5 | 0.019 | 0.042* | 0.03 | 0.022* | 0.029* | 0.019*
CC1CCC2(CC1)NC(=O)N(Cc1cccc(C(F)(F)F)c1)C2=O (stereo not given) | 0.53 | 0.27 | 6 | 3 | . | . | . | . | . | .
Cc1ccc(S(=O)(=O)N(c2nc(NC(C)C)nc(NC(C)C)n2)n2cnnc2)cc1 | -1.5 | -0.38 | 36 | 14 | . | . | . | . | . | .
O=C(COC(=O)c1cc(S(=O)(=O)N2CCOCC2)ccc1O)NCC1CCCO1 (stereo not given) | . | 0.049 | -2 | 2 | 0.011 | 0.0075 | 0.033 | 0.008 | 0.023 | 0.011
NS(=O)(=O)c1ccc(CCNC(=S)NC2CCCCC2)cc1 | 0.91 | . | . | . | . | . | . | . | . | .
CC(C(=O)N1CCN=C1c1ccccc1)N1C(=O)c2ccccc2C1=O (stereo not given) | 1.3 | . | 7 | . | . | . | . | . | . | .
COc1cccc(CN2CCN(Cc3ccc(O)cc3)CC2CCO)c1 (stereo not given) | . | 0.39 | 9 | -3 | . | . | . | . | . | .
COc1ccc(C2NCCc3c2[nH]c2ccccc32)cc1COc1ccc(F)cc1 (stereo not given) | 0.07 | -1.6 | . | 6 | . | . | . | . | . | .
O=C(CCc1nc2ccccc2s1)Nc1cccnc1 | -0.34 | 0.12 | 11 | -7 | . | . | . | . | . | .
O=C(Cn1cnc2ccccc2c1=O)Nc1nnc(SCc2ccccc2)s1 | . | 0.36 | 7 | -8 | 0.0089 | 0.0067 | 0.029 | 0.009* | 0.021 | ?
O=C(c1ccc(-c2ccccc2)cc1)C1CCCN(Cc2ccncc2)C1 (stereo not given) | -4.1* | -1.6 | . | 2 | 0.0069 | 0.0049 | 0.025* | 0.0079 | ? | 0.011
Cc1cc(C(=O)Nc2c(F)c(F)c(F)c(F)c2F)n(-c2ccccc2)n1 | -0.39 | -0.67 | 8 | -9 | . | . | . | . | . | .
COCCn1nnnc1C(c1cccs1)N1CCN2CCCC2C1 (stereo not given) | -0.14 | . | -4 | -5 | . | . | . | . | . | .
COC(=O)c1c(NC(=O)Cc2ccccc2)sc(C)c1C | -0.49 | . | 2 | -9 | . | . | . | . | . | .
O=C(NNC(=O)c1ccc(Cl)cc1Cl)c1csc(-c2cccnc2)n1 | 8.1* | . | 20 | . | 0.0059 | 0.018* | 0.033 | 0.015* | ? | 0.018*
C=CCn1c(-c2cc(-c3ccc(C)cc3)nc3ccccc23)n[nH]c1=S | 36* | -1.4 | 17 | -7 | 0.015* | 0.11* | 0.032 | 0.031* | 0.052* | 0.012*
S=C(Sc1ccc(Cl)cc1)Sc1ccc(Cl)cc1 | -1.1 | 0.56 | -18 | . | . | . | . | . | . | .
N#CCSc1ncccc1-c1nc2ccccc2[nH]1 | -0.41 | -0.18 | 7 | -2 | . | . | . | . | . | .
C=CCN(CC(=O)O)S(=O)(=O)c1ccccc1C(F)(F)F | 0.82 | -0.63 | -7 | -6 | . | . | . | . | . | .
c1ccc(-c2nc(Sc3ncnc4c3cnn4-c3ccccc3)n[nH]2)cc1 | -6.7* | . | . | -15 | 0.007 | 0.0049 | 0.023* | 0.0069 | ? | 0.011
Cc1ccc(S(=O)(=O)N2CCC(=O)N(C(COCc3ccccc3)Cc3ccccc3)CC2)cc1 (stereo not given) | -5.9* | -1.1 | 1 | -3 | 0.0091 | 0.0061 | ? | 0.0072 | 0.015* | 0.011
C=CCNC(=O)CC(=O)N/N=C/c1cccs1 | -0.53 | -0.36 | 7 | -3 | . | . | . | . | . | .
CC(=O)c1c(C)[nH]c(C(=O)CN2C(=O)NC(CCc3ccccc3)C2=O)c1C (stereo not given) | -0.041 | . | 3 | . | . | . | . | . | . | .
Oc1ccc(-c2nc(-c3ccc(O)c(O)c3)cs2)cc1 | -3.5* | . | 1 | 3 | 0.0095 | 0.0075 | ? | 0.0062 | 0.014* | 0.01
SMILES | Cl transport mod | ROMK primary | Rad51 HR inh | PKD1 inh | KCC2 sec1 | KCC2 bumet counter | KCC2 secondary2 | HEK293 Tl flux | KCC2 ouabain | HEK293 Tl flux2
COc1ccc(C2/C=C\CN(C(=O)CC(C)C)CC(=O)N2Cc2ccc(F)cc2)cc1 (stereo not given) | -3* | . | 1 | . | 0.016 | 0.0034 | 0.025* | 0.0059* | 0.015 | 0.0087
O=C(Cn1nc(C(F)(F)F)c2c1CCC2)N1CCN(c2ccccc2)CC1 | . | -1.3 | -12 | 12 | 0.0073 | 0.0059 | 0.031 | 0.0076 | 0.016* | 0.011
O=c1c(-c2cccc([N+](=O)[O-])c2)[n+]([O-])c2ccccc2n1O | -0.48 | . | 10 | . | . | . | . | . | . | .
COc1ccc(O)c(C(=O)CC(=O)c2ccc(F)cc2)c1 | 23* | . | -17 | -4 | ? | 0.07* | 0.035 | ? | 0.054* | ?
O=C(NC(=S)Nc1ccc(Br)cn1)c1cccs1 | 7.7* | 1.1 | 12 | 14 | 0.0077 | 0.024* | 0.036 | 0.017* | 0.033* | 0.018*
Cc1oc(-c2cc(F)ccc2F)nc1CN1CCN(c2cnccn2)CC1 | -5* | -0.82 | . | 1 | 0.011 | 0.006 | 0.03 | 0.0076 | 0.065 | ?
O=C(NC(=S)NN1CCCCC1c1cccnc1)c1ccc(Br)cc1 (stereo not given) | 65* | . | 13 | . | 0.033* | 0.099* | 0.046* | 0.04* | 0.066* | 0.02*
Cc1ccsc1/C=C1\SC(N)=NC1=O | 0.015 | -0.43 | . | 5 | . | . | . | . | . | .
